Source: ChEMBL document CHEMBL1142461, “In vitro biological evaluation of novel 7-O-dialkylaminoalkyl cytotoxic pectolinarigenin derivatives against a panel of human cancer cell lines” (Bioorg Med Chem Lett, 2008)

Experiments:
[1] = Antiproliferative activity against human 142BR cells after 48 hrs by sulforhodamine B assay; format: functional, cell-based
Method in brief: (§1)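 Cells grown in RPMI 1640 (ACHN, C32, COR-L23) or DMEM (142BR, A375, A549, Caco-2, Huh-7D12), seeded and allowed to attach for 24 h. Then exposed 48 h to six serial dilutions (DMSO ≤0.5% final, matched in solvent controls), in six replicates. Fixed with ice-cold 40% TCA for 1 h at 4 °C and SRB-stained, read at 564 nm. Survival taken as % of untreated control; IC50 from dose–response curve; mean ± SD.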

[2] = Antiproliferative activity against human Huh-7D12 cells after 48 hrs by sulforhodamine B assay; format: functional, cell-based; conditions: Huh-7D12, 48 h; method in brief: as §1
Caco-2 = experiment: Antiproliferative activity against human Caco-2 cells after 48 hrs by sulforhodamine B assay; format: functional, cell-based; conditions: Caco-2, 48 h; method in brief: as §1
COR-L23 = experiment: Antiproliferative activity against human COR-L23 cells after 48 hrs by sulforhodamine B assay; format: functional, cell-based; conditions: COR-L23, 48 h; method in brief: as §1
ACHN = experiment: Antiproliferative activity against human ACHN cells after 48 hrs by sulforhodamine B assay; format: functional, cell-based; method in brief: as §1
C32 = experiment: Antiproliferative activity against human C32 cells after 48 hrs by sulforhodamine B assay; format: functional, cell-based; conditions: C32, 48 h; method in brief: as §1
A549 = experiment: Antiproliferative activity against human A549 cells after 48 hrs by sulforhodamine B assay; format: functional, cell-based; conditions: A549, 48 h; method in brief: as §1
A-375 = experiment: Antiproliferative activity against human A375 cells after 48 hrs by sulforhodamine B assay; format: functional, cell-based; conditions: A-375, 48 h; method in brief: as §1
[3] = Partition coefficient, log P of the compound; format: physicochemical; conditions: octanol/water

Row | Compound | IC50 [1] [µM] | IC50 [2] [µM] | IC50 (Caco-2) [µM] | IC50 (COR-L23) [µM] | IC50 (ACHN) [µM] | IC50 (C32) [µM] | IC50 (A549) [µM] | IC50 (A-375) [µM] | logP [3]
1 | CCN(CC)CCOc1cc2oc(-c3ccc(OC)cc3)cc(=O)c2c(O)c1OC | > 100 | > 100 | > 100 | 41.9 | 54.1 | > 100 | 59.9 | > 100 | 3
2 | COc1ccc(-c2cc(=O)c3c(O)c(OC)c(OCCN4CCCC4)cc3o2)cc1 | > 100 | > 100 | > 100 | > 100 | 12.7 | 54.7 | > 100 | 38.6 | 2.6
3 | COc1ccc(-c2cc(=O)c3c(O)c(OC)c(OCCN4CCCCC4)cc3o2)cc1 | > 100 | > 100 | 78.6 | 34.1 | 92.6 | 63.6 | 44.9 | 52.3 | 3
4 | COc1ccc(-c2cc(=O)c3c(O)c(OC)c(O)cc3o2)cc1 [PECTOLINARIGENIN] | > 100 | > 100 | 5.3 | 4.1 | 15.2 | 7 | 5.6 | 8.2 | 2
5 | COc1ccc(-c2cc(=O)c3c(O)c(OC)c(OCCN4CCOCC4)cc3o2)cc1 | > 100 | > 100 | > 100 | 39.5 | 55.7 | 47.6 | 85.1 | 58.8 | 1.9
6 | COc1ccc(-c2cc(=O)c3c(O)c(OC)c(OCCN(C)C)cc3o2)cc1 | > 100 | > 100 | > 100 | 9.2 | 10.5 | > 100 | 13.2 | > 100 | 2.3
7 | COc1ccc(-c2cc(=O)c3c(O)c(OC)c(OCCCN(C)C)cc3o2)cc1 | > 100 | > 100 | > 100 | 7.2 | 10.8 | 8.9 | 7.4 | 7.7 | 2.4
8 | COc1ccc(-c2cc(=O)c3c(O)c(OC)c(O[C@@H]4O[C@H](CO[C@@H]5O[C@@H](C)[C@H](O)[C@@H](O)[C@H]5O)[C@@H](O)[C@H](O)[C@H]4O)cc3o2)cc1 [PECTOLINARIN] | > 100 | 50.8 | 6.2 | 5 | 17.2 | 7.2 | 38.8 | 32.9 | -0.7
